{"data": "Results pooled from the literature", "target": "Dual specificity protein kinase CLK3 (CLK3, Homo sapiens, UniProt P49761)", "technique": "competition with immobilised ligand", "note": "Each line is one published result; the experiments were not run side by side."}
{"SMILES": "FC(F)(F)Oc1cccc(-c2cnc3ccc(-c4ccncc4)nn23)c1", "test": "cell-free assay", "setting": "5 µM", "remaining binding": "8.1%"}
{"SMILES": "C[C@@H](c1ccc(-n2cnc3c(N)ncnc32)cc1)N1CCc2nn(C)c(Cc3ccccc3)c2C1=O", "test": "binding", "setting": "0.1 µM", "remaining binding": "71%"}
{"SMILES": "Nc1c(C(=O)NCc2ccc(C(=O)NCCCC3CCCCC3)cc2)cnn1-c1ccccc1", "test": "cell-free assay", "setting": "0.1 µM", "remaining binding": "95%"}
{"SMILES": "O=C(NCC1CCOCC1)c1n[nH]cc1NC(=O)c1c(F)cccc1F", "test": "binding", "setting": "1 µM", "remaining binding": "64%"}
{"SMILES": "CNC(=O)[C@@H]1CC[C@@H](n2c(-c3ccc4cnccc4c3)nc3ccc(C(=O)NCc4cccc(C(N)=O)c4)cc32)C1", "test": "binding", "setting": "1 µM", "remaining binding": "100%"}
{"SMILES": "CS(=O)(=O)c1cc(C2(NC(=O)c3cncc4c3cnn4-c3ccc(F)cc3)CC2)ccn1", "test": "cell-free assay", "setting": "1 µM", "remaining binding": "86%"}
{"SMILES": "Cc1cnc(Nc2ccc(C(=O)N3CCC(N4CCCC4)CC3)cc2)nc1-c1cc2ccccc2s1", "test": "binding", "setting": "1 µM", "remaining binding": "7%"}
{"SMILES": "c1cncc(-c2cccc(Nc3nccc(NC4CCCCC4)n3)c2)c1", "test": "binding", "setting": "10 µM", "remaining binding": "57%"}
{"SMILES": "CO[C@@H](C)c1c(Nc2ccc([C@@H](N(C)C(=O)C3CCS(=O)(=O)CC3)C(F)(F)F)cc2)cnc2cc(Cl)nn12", "test": "cell-free assay", "setting": "1 µM", "remaining binding": "87%"}
{"SMILES": "COc1cnc(Nc2cccc(S(N)(=O)=O)c2)nc1N1CCN(c2ccccc2)CC1", "test": "binding", "setting": "1 µM", "remaining binding": "97%"}
{"SMILES": "O=C(c1ccc(Nc2ncc(Cl)c(-c3cc4ccccc4s3)n2)cc1)N1CCC(N2CCCC2)CC1", "test": "binding", "setting": "1 µM", "remaining binding": "7.4%"}
{"SMILES": "CN(C(=O)c1ccccc1)c1cc(N(C)c2ccc3c(c2)CCc2ccc(C(=O)NCCN4CCOCC4)cc2C3=O)ccc1F", "test": "cell-free assay", "setting": "1 µM", "remaining binding": "100%"}
{"SMILES": "O=C(NCCCN1CCOCC1)c1ccc(Nc2nccc(-c3cc4ccccc4s3)n2)cc1", "test": "binding", "setting": "1 µM", "remaining binding": "84%"}
{"SMILES": "COc1ncc2cc3ccccc3nc2c1C#N", "test": "cell-free assay", "setting": "5 µM", "remaining binding": "94%"}
